Laboratory results published in ChEMBL document CHEMBL1828528, “Acyclic nucleoside thiophosphonates as potent inhibitors of HIV and HBV replication” (Eur J Med Chem, 2011).
Activity calls are given as the source filed them. No cut-off for these calls is given here.

What was measured:
[1] = tested on: Human immunodeficiency virus 1; assay: Antiviral activity against 125 TCID50 wild type HIV1 LAI infected in human H9 cells assessed as reduction in viral replication measured on day 7 post infection by reverse transcriptase activity; type: functional, organism-based; settings: Human immunodeficiency virus 1, LAI, H9, 168 h
Outline: (§1)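 PHA-P-activated PBMC (1.5 × 10^5; donor cells stimulated 3 days with 1 μg/mL PHA-P plus 5 IU/mL IL-2) or H9 cells (5 × 10^5) in RPMI-1640/10% FCS. Cells pre-treated 30 min with graded compound concentrations, then infected with HIV-1 LAI (100 or 125 TCID50). Supernatant RT activity read on day 7. EC50 from quadratic fit of % inhibition; triplicates, PBMC repeated with a second donor.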

[2] = tested on: Human immunodeficiency virus 1; assay: Antiviral activity against 100 TCID50 wild type HIV1 LAI infected in human PBMC assessed as reduction in viral replication measured on day 7 post infection by reverse transcriptase activity; type: functional, organism-based; settings: Human immunodeficiency virus 1, LAI, 168 h; outline: as §1
[3] = tested on: Human immunodeficiency virus 1; assay: Antiviral activity against HIV1 clade B isolate 2056 infected in human H9 cells assessed as inhibition of viral replication; type: functional, organism-based; settings: Human immunodeficiency virus 1, clade B isolate 2056, H9
Outline: (§2)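 H9 cells infected with HIV-1 clinical isolates of clades A, B, C, D, A/E, F and G, in the presence of graded compound concentrations. EC50 is the concentration reducing viral replication by 50%.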

[4] = tested on: Human immunodeficiency virus 1; assay: Antiviral activity against HIV1 clade B isolate 1722 infected in human H9 cells assessed as inhibition of viral replication; type: functional, organism-based; settings: Human immunodeficiency virus 1, clade B isolate 1722, H9; outline: as §2
[5] = tested on: Human immunodeficiency virus 1; assay: Antiviral activity against HIV1 clade F isolate 2338 infected in human H9 cells assessed as inhibition of viral replication; type: functional, organism-based; settings: Human immunodeficiency virus 1, clade F isolate 2338, H9; outline: as §2
Hepatitis B virus [6] = assay: Antiviral activity against Hepatitis B virus infected in human HepAD38 cells assessed as reduction in viral DNA level after 6 days by real time quantitative PCR analysis; type: functional, organism-based; settings: HePAD38, 144 h
Outline: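 Tetracycline-regulated HepAD38 cells (5 × 10^5) induced after 2–3 days by PBS wash and feeding with medium lacking tetracycline and G418, with or without compound. Medium changed at day 3. Intracellular HBV DNA quantified by TaqMan Q-PCR at day 6 post induction against a full-genome plasmid standard curve, expressed as % of untreated. Actives retested.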

Hepatitis B virus [7] = assay: Antiviral activity against Hepatitis B virus infected in human HuH7 cells assessed as reduction in viral DNA level treated day 3 to day 8 post transfection by real time quantitative PCR analysis; type: functional, organism-based; settings: Huh-7
[8] = tested on: Respiratory syncytial virus; assay: Antiviral activity against Respiratory syncytial virus infected in HeLa cells assessed as inhibition of virus-induced cytopathic effect up to 200 uM measured on day 3 post infection by microscopic analysis; type: functional, organism-based
Outline: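 HeLa monolayers at confluency infected with 100 CCID50 of virus. Compound dilutions up to 200 μM added after 1–2 h adsorption. Cytopathic effect recorded microscopically on day 3 relative to untreated controls.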

Influenza A virus = assay: Antiviral activity against influenza A virus; type: functional, organism-based
Feline coronavirus = assay: Antiviral activity against Feline coronavirus infected in CrFK cells assessed as inhibition of virus-induced cytopathic effect up to 200 uM measured on day 3 post infection by microscopic analysis; type: functional, organism-based
Outline: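 Confluent CrFK cells inoculated with 100 CCID50 of virus. Compounds up to 200 μM added after 1–2 h adsorption. Cytopathic effect recorded microscopically at day 3 relative to untreated controls.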

Vaccinia virus = assay: Antiviral activity against Vaccinia virus infected in HEL cells assessed as inhibition of virus-induced cytopathic effect; type: functional, organism-based; settings: Orthopoxvirus vaccinia
Outline: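 Confluent HEL cell monolayers inoculated with 100 CCID50 of virus. Compounds added after a 1–2 h adsorption period. Virus-induced cytopathic effect scored microscopically at 3 days post infection as % of untreated controls. EC50 derived from graphical plots.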

[9] = Cytotoxicity against human HEL cells assessed as alteration in cellular morphology by microscopic analysis; type: cell-based
Outline: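 Uninfected confluent Vero, CrFK, HEL or HeLa cultures incubated with serial compound dilutions (up to 200 μM) for the same period as the antiviral assays. Minimal toxic concentration is the lowest giving microscopically detectable alteration of cell morphology.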

[10] = Half life of the compound in complete culture medium by HPLC analysis; type: physicochemical
Outline: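 Compound diluted to 0.1 mM final in RPMI-1640 with 10% heat-inactivated FCS and incubated at 37 °C up to 24 h. Timed aliquots frozen at −80 °C, then analysed by reverse-phase HPLC with on-line filtration: C18 column, triethylammonium bicarbonate pH 7.5/acetonitrile gradient, detection at 260 nm. Half-life calculated.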

Hepatitis B virus [11] = assay: Ratio EC50 for PMEA to compound for Hepatitis B virus infected in human HepAD38 cells assessed as reduction in viral DNA level after 6 days by real time quantitative PCR analysis; type: functional
[12] = tested on: Human immunodeficiency virus 1; assay: Ratio EC50 for PMEA to compound for HIV1 clade B isolate 2056 infected in human H9 cells assessed as inhibition of viral replication; type: functional
Outline: (§3)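 Ratio computed as EC50 of PMEA divided by EC50 of the test compound, both measured against the same clinical isolate in H9 cells.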

[13] = tested on: Human immunodeficiency virus 1; assay: Ratio EC50 for PMEA to compound for HIV1 clade C isolate 2914 infected in human H9 cells assessed as inhibition of viral replication; type: functional; outline: as §3
[14] = tested on: Human immunodeficiency virus 1; assay: Ratio EC50 for PMEA to compound for HIV1 clade D isolate 1649 infected in human H9 cells assessed as inhibition of viral replication; type: functional; outline: as §3
[15] = tested on: Human immunodeficiency virus 1; assay: Ratio EC50 for PMEA to compound for HIV1 clade A/E isolate 2165 infected in human H9 cells assessed as inhibition of viral replication; type: functional; outline: as §3
[16] = tested on: Human immunodeficiency virus 1; assay: Ratio EC50 for PMEA to compound for HIV1 clade G isolate 3187 infected in human H9 cells assessed as inhibition of viral replication; type: functional
[17] = tested on: Human immunodeficiency virus 1; assay: Ratio EC50 for PMPA to compound for HIV1 clade A isolate 4113 infected in human H9 cells assessed as inhibition of viral replication; type: functional
[18] = Stability of compound in complete culture medium assessed as compound degradation into 9-(2-Phosphonomethoxypropyl)-adenine after 24 hrs by HPLC analysis; type: physicochemical
Outline: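 Compound diluted to 0.1 mM final in one of two media and incubated at 37 °C: RPMI-1640 with 10% heat-inactivated FCS, or CEM-SS cell extract (soluble proteins 3 mg/mL in 10 mM Tris-HCl pH 7.4, 140 mM KCl). Aliquots were taken over time, frozen at −80 °C, then run on C18 reverse-phase HPLC with on-line filtration, TEAB/acetonitrile gradient and 260 nm detection. Degradation products were identified by co-injection.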

[19] = tested on: Human immunodeficiency virus 1; assay: Ratio EC50 for PMPA to compound for HIV1 clade B isolate 2056 infected in human H9 cells assessed as inhibition of viral replication; type: functional
[20] = tested on: Human immunodeficiency virus 1; assay: Ratio EC50 for PMPA to compound for HIV1 clade B isolate 1722 infected in human H9 cells assessed as inhibition of viral replication; type: functional
[21] = tested on: Human immunodeficiency virus 1; assay: Ratio EC50 for PMPA to compound for HIV1 clade D isolate 1649 infected in human H9 cells assessed as inhibition of viral replication; type: functional
[22] = tested on: Human immunodeficiency virus 1; assay: Ratio EC50 for PMPA to compound for HIV1 clade G isolate 3187 infected in human H9 cells assessed as inhibition of viral replication; type: functional

| SMILES | EC50 [1] | EC50 [2] | EC50 [3] | EC50 [4] | EC50 [5] | EC50 (Hepatitis B virus [6]) | inhibition [8] | Activity (Influenza A virus) | inhibition (Feline coronavirus) | EC50 (Vaccinia virus) | MCC [9] | half-life [10] | also measured |
| --- | --- | --- | --- | --- | --- | --- | --- | --- | --- | --- | --- | --- | --- |
| Nc1ncnc2c1ncn2CCOCP(=O)([O-])[S-].[Na+].[Na+] (configuration not stated) | 1900 nM | 14 µM | 3410 nM | 2800 nM | 220 nM | 3000 nM | inactive | inactive | inactive | 84 µM | > 200 µM | > 1440 min | EC50 (Hepatitis B virus [7]): 4.5 µM; Ratio EC50 (Hepatitis B virus [11]): 1.5; Ratio EC50 [12]: 0.29; Ratio EC50 [13]: 2.96; Ratio EC50 [14]: 0.11; Ratio EC50 [15]: 1.06; Ratio EC50 [16]: 0.25 |
| C[C@H](Cn1cnc2c(N)ncnc21)OCP(=O)([O-])[S-].[Na+].[Na+] (some centres not stated) | 380 nM | 4.2 µM | 450 nM | 510 nM | 200 nM | 2800 nM | inactive | inactive | inactive | 80 µM | > 200 µM | > 1440 min | Ratio EC50 [17]: 1.25; Activity [18]: 77%; Ratio EC50 [19]: 2.77; Ratio EC50 [20]: 1.35; Ratio EC50 [21]: 0.14; Ratio EC50 [22]: 1.25 |
